Assay [1] relates to P338. In words: Antitumor activity against P338 leukemia cells measured as toxic level at 3.12 mg/kg, ip optimal dose on day 1 in mice. The conditions noted are these: route intraperitoneal. The assay is classed as functional, Mus musculus. The method in brief: (§1)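 Groups of five mice were inoculated ip with 10⁶ P388 (P338) lymphocytic leukemia cells on day 0. The drug was given as a single ip injection on day 1, following NCI protocols. Optimal dose, maximum % T/C and toxic level are in mg/kg. % T/C = (average survival time of treated mice / control mice) × 100.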

For assay [2], the system named is P338. In words: Antitumor activity against P338 leukemia cells measured as T/C(average survival time of treated mice/control mice*100)at 6.25 mg/kg, ip optimal dose on days 1-5 in mice. It counts as functional. The conditions noted are these: Mus musculus, route intraperitoneal. Summed up: (§2)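 Five CD2F1 mice per group received 10⁶ P388 lymphocytic leukemia cells ip on day 0. Drug was given ip daily on days 1–5, following NCI protocols. %T/C is mean survival time of treated over control mice × 100, taken at the optimal dose; the toxic dose level was also recorded.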

For assay [3], the system named is P338. Kind of assay: Antitumor activity against P338 leukemia cells measured as T/C at 3.12 mg/kg, ip optimal dose on day 1 in mice. The assay is classed as functional. The following applies: Mus musculus, 24 h, route intraperitoneal. Summed up: (§3)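 Groups of five CD2F1 mice were inoculated ip with 10⁶ P388 lymphocytic leukemia cells on day 0. Drug was given as a single ip injection on day 1, following NCI protocols. %T/C = (average survival time of treated mice / control mice) × 100, taken at the optimal dose; the toxic dose level was also recorded.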

Assay [4] deals with P338. Kind of assay: Antitumor activity against P338 leukemia cells measured as toxic level at 6.25 mg/kg, ip optimal dose on days 1-5 in mice. It counts as functional, Mus musculus. The following applies: route intraperitoneal. The method in brief: (§4)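 Groups of five mice were inoculated ip with 10⁶ P388 (P338) lymphocytic leukemia cells on day 0. Drug was injected ip daily on days 1–5, following NCI protocols. Optimal dose, maximum % T/C and toxic level are in mg/kg. % T/C = (average survival time of treated mice / control mice) × 100.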

Assay [5] concerns P338. In words: Antitumor activity against P338 leukemia cells measured as toxic level at 3.12 mg/kg, ip optimal dose on days 1-5 in mice. The assay is classed as functional, Mus musculus. The following applies: route intraperitoneal. Summed up: as §4
Assay [6] relates to P338. Kind of assay: Antitumor activity against P338 leukemia cells measured as T/C(average survival time of treated mice/control mice*100)at 3.12 mg/kg, ip optimal dose on days 1-5 in mice. It counts as functional. The conditions noted are these: Mus musculus, route intraperitoneal. Summed up:
as §2

The test system of assay [7] is P338. In words: Antitumor activity against P338 leukemia cells measured as toxic level at 6.25 mg/kg, ip optimal dose on day 1 in mice. The following applies: route intraperitoneal. It counts as functional, Mus musculus. The method in brief: as §1
Assay [8] has as its system P338. Kind of assay: Antitumor activity against P338 leukemia cells measured as T/C(average survival time of treated mice/control mice*100)at 6.25 mg/kg, ip optimal dose on day 1 in mice. The following applies: Mus musculus, 24 h, route intraperitoneal. It counts as functional. The method in brief: as §3
The test system of assay [9] is P338. Kind of assay: Antitumor activity against P338 leukemia cells measured as T/C(average survival time of treated mice/control mice*100)at 25 mg/kg, ip optimal dose on day 1 in mice. The assay is classed as functional. The following applies: Mus musculus, 24 h, route intraperitoneal. Summed up:
as §3

The subject of assay [10] is P338. In words: Antitumor activity against P338 leukemia cells measured as toxic level at 25 mg/kg, ip optimal dose on day 1 in mice. It counts as functional, Mus musculus. The conditions noted are these: route intraperitoneal. Summed up: as §1
Assay [11] relates to P338. In words: Antitumor activity against P338 leukemia cells measured as T/C(average survival time of treated mice/control mice*100)at 0.4 mg/kg, ip optimal dose on days 1-5 in mice. The conditions noted are these: Mus musculus, route intraperitoneal. The assay is classed as functional. The method in brief:
as §2

Assay [12] relates to P338. In words: Antitumor activity against P338 leukemia cells measured as toxic level at 0.4 mg/kg, ip optimal dose on day 1 in mice. The assay is classed as functional, Mus musculus. The conditions noted are these: route intraperitoneal. Summed up: as §1
The subject of assay [13] is P338. Kind of assay: Antitumor activity against P338 leukemia cells measured as T/C(average survival time of treated mice/control mice*100)at 0.4 mg/kg, ip optimal dose on day 1 in mice. The assay is classed as functional. The following applies: Mus musculus, 24 h, route intraperitoneal. Summed up: as §3
For assay [14], the system named is P338. In words: Antitumor activity against P338 leukemia cells measured as toxic level at 0.4 mg/kg, ip optimal dose on days 1-5 in mice. The assay is classed as functional, Mus musculus. The following applies: route intraperitoneal. The method in brief:
as §4

Assay [15] relates to P338. In words: Antitumor activity against P338 leukemia cells measured as toxic level at 1.56 mg/kg, ip optimal dose on days 1-5 in mice. It counts as functional, Mus musculus. The conditions noted are these: route intraperitoneal. Summed up:
as §4

In assay [16] the test system is P338. Kind of assay: Antitumor activity against P338 leukemia cells measured as T/C(average survival time of treated mice/control mice*100)at 1.56 mg/kg, ip optimal dose on days 1-5 in mice. The assay is classed as functional. The following applies: Mus musculus, route intraperitoneal. The method in brief: as §2
Assay [17] has as its system P338. In words: Antitumor activity against P338 leukemia cells measured as T/C(average survival time of treated mice/control mice*100)at 12.5 mg/kg, ip optimal dose on days 1-5 in mice. The assay is classed as functional. The conditions noted are these: Mus musculus, route intraperitoneal. The method in brief:
as §2

In assay [18] the test system is P338. In words: Antitumor activity against P338 leukemia cells measured as toxic level at 12.5 mg/kg, ip optimal dose on days 1-5 in mice. The assay is classed as functional, Mus musculus. The following applies: route intraperitoneal. Summed up: as §4
Assay [19] concerns P338. Kind of assay: Antitumor activity against P338 leukemia cells measured as toxic level at 25 mg/kg, ip optimal dose on days 1-5 in mice. The conditions noted are these: route intraperitoneal. The assay is classed as functional, Mus musculus. The method in brief: as §4
The test system of assay [20] is P338. In words: Antitumor activity against P338 leukemia cells measured as T/C(average survival time of treated mice/control mice*100)at 25 mg/kg, ip optimal dose on days 1-5 in mice. The assay is classed as functional. The conditions noted are these: Mus musculus, route intraperitoneal. Summed up:
as §2

Turning to `O=C1C=CC(=O)c2[nH]c(CO)nc21`, the Toxic level in the assay with P338 [1] and in the assay with P338 [4] was 12.5 mg/kg in each case. Moreover, the survival at 6.25 mg/kg in the assay with P338 [2] was 110%. Further, the survival at 3.12 mg/kg in the assay with P338 [3] was 105%.

In the assay with P338 [5], `Cc1nc2c([nH]1)C(=O)C=CC2=O` had a Toxic level of 6.25 mg/kg. The compound also registered a survival at 3.12 mg/kg with P338 [6] of 100%.

For the compound `O=C1C=CC(=O)c2[nH]cnc21`, the Toxic level in the assay on P338 [7] is 12.5 mg/kg; in the assay on P338 [4], 25 mg/kg. The survival at 6.25 mg/kg in the assay with P338 [8] came to 105%; in the assay on P338 [2], 110%.

In the case of `CC1=C(C)C(=O)c2c(ncn2C)C1=O`, in the assay with P338 [9], the survival at 25 mg/kg came to 95%. Further, the Toxic level in the assay with P338 [10] was found to be 100 mg/kg.

Take `Cn1cnc2c1C(=O)C=CC2=O`: the values for the survival at 0.4 mg/kg with P338 [11] and in the assay on P338 [13] were 95% and 76%, respectively. Also, the Toxic level amounted to 3.12 mg/kg in the assay on P338 [12] and 6.25 mg/kg in the assay with P338 [14].

`O=C(Nc1ccccc1)OCc1nc2c([nH]1)C(=O)C=CC2=O` showed a survival at 6.25 mg/kg with P338 [2] of 146%. This compound came in with a Toxic level with P338 [4] of 25 mg/kg.

Compound `O=C1C(Br)=C(Br)C(=O)c2[nH]cnc21` had a Toxic level in the assay on P338 [15] of 12.5 mg/kg. The same compound gave a survival at 1.56 mg/kg in the assay on P338 [16] of 130%.

The compound `O=C1C(CCl)=CC(=O)c2[nH]cnc21` came in with a Toxic level in the assay on P338 [5] of 12.5 mg/kg. Further, the survival at 3.12 mg/kg in the assay with P338 [6] was 95%.

On to `CC1=C(C)C(=O)c2[nH]c(C)nc2C1=O`, for which the survival at 12.5 mg/kg in the assay with P338 [17] was 110%. The Toxic level in the assay with P338 [18] is 100 mg/kg.

Turning to `O=C1C(Br)=C(N2CC2)C(=O)c2[nH]cnc21`, the survival at 6.25 mg/kg in the assay on P338 [2] is 156%. This compound yielded a Toxic level with P338 [4] of 12.5 mg/kg.

In the case of `O=C1C=C(NCc2ccccc2)C(=O)c2[nH]cnc21`, the Toxic level in the assay on P338 [5] is 150 mg/kg; in the assay on P338 [10], 100 mg/kg. This compound registered a survival at 25 mg/kg in the assay with P338 [9] of 90%. The compound also had a survival at 3.12 mg/kg with P338 [6] of 105%.

As for `O=C1C(Cl)=CC(=O)c2[nH]cnc21`, the Toxic level in the assay with P338 [7] turned out to be 12.5 mg/kg. The compound also came in with a survival at 6.25 mg/kg with P338 [8] of 117%.

In the assay with P338 [9], `CCn1cnc2c1C(=O)C(C)=C(C)C2=O` came in with a survival at 25 mg/kg of 100%. The compound also returned a Toxic level in the assay on P338 [10] of 100 mg/kg.

In the assay on P338 [2], `CC1CN1C1=C(Br)C(=O)c2[nH]cnc2C1=O` (stereo not given) displayed a survival at 6.25 mg/kg of 136%. Moreover, in the assay with P338 [4], the Toxic level was 12.5 mg/kg.

`NC1=C(Br)C(=O)c2[nH]cnc2C1=O` registered a survival at 6.25 mg/kg with P338 [2] of 154%. The same compound had a Toxic level in the assay with P338 [4] of 25 mg/kg.

As to `CC1=C(C)C(=O)c2[nH]cnc2C1=O`, the Toxic level in the assay on P338 [19] was determined as 200 mg/kg. In addition, the survival at 25 mg/kg in the assay with P338 [20] came out at 130%.

(Values after ChEMBL document CHEMBL1124278, “Heterocyclic quinones with potential antitumor activity. 2. Synthesis and antitumor activity of some benzimidazole-4,7-dione derivatives” (1988).)
